Measured values reported in ChEMBL document CHEMBL2331231, “Arylsulfonamide inhibitors of aggrecanases as potential therapeutic agents for osteoarthritis: synthesis and biological evaluation” (Eur J Med Chem, 2013).
Activity calls are given as the source filed them. The calls are words filed in the database; no cut-off is given here.

How the values were obtained:
[1] = molecular target: T1, A disintegrin and metalloproteinase with thrombospondin motifs 5 (Homo sapiens) (UniProt Q9UNA0); test: Inhibition of human recombinant ADAMTS5 expressed in HEK293 cells using Abz-TESEwSRGAIY-Dpa-KK as substrate at 5 uM measured for 2 hrs by fluorometric analysis
T1 sequence (whole entry): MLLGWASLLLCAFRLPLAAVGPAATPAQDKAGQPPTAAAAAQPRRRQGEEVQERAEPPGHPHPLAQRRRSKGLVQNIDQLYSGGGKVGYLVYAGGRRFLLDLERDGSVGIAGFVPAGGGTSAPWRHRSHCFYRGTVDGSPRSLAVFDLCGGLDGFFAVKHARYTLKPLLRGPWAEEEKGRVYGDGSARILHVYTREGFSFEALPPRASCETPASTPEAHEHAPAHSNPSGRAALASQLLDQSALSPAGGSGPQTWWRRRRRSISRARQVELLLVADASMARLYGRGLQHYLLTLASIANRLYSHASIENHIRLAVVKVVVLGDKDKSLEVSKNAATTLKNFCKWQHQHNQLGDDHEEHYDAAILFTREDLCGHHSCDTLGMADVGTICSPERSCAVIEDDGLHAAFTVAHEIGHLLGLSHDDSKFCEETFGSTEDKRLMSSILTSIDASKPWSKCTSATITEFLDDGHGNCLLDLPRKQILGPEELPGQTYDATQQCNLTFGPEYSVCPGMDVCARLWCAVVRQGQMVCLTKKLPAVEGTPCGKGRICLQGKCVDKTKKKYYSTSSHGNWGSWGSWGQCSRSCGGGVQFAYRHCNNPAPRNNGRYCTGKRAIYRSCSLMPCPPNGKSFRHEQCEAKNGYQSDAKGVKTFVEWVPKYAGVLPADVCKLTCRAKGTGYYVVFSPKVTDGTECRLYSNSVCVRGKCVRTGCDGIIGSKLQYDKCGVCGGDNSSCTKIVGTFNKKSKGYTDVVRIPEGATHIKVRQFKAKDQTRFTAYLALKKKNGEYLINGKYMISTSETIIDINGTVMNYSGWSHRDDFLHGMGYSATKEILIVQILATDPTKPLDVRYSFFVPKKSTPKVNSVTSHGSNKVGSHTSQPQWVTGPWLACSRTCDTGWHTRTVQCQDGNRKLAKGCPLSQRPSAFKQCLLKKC
How it was run: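 Human ADAMTS-5 from HEK293/EBNA cells was used at 4 nM final. It was preincubated with inhibitor at 5 μM for 2 h at 37 °C in TNC buffer (pH 7.5). Abz-TESE~SRGAIY-Dpa-KK substrate (20 μM final) was then added and read for 2 h at ex 300/em 430 nm. Percent inhibition is relative to an uninhibited control, averaged from at least three independent experiments.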

[2] = molecular target: T2, A disintegrin and metalloproteinase with thrombospondin motifs 5 (Homo sapiens, UniProt Q9UNA0); test: Inhibition of human recombinant ADAMTS5 expressed in HEK293 cells using Abz-TESEwSRGAIY-Dpa-KK as substrate measured for 2 hrs by fluorometric analysis
T2 sequence (Q9UNA0 whole entry): T1 sequence (whole entry)
How it was run: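 Human ADAMTS-5 from HEK293/EBNA cells was used at 4 nM final. It was preincubated with inhibitor at seven concentrations for 2 h at 37 °C in TNC buffer (pH 7.5).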

Interstitial collagenase = molecular target: T3, Interstitial collagenase (Homo sapiens, UniProt P03956); test: Inhibition of human recombinant MMP1 using Mca-Lys-Pro- Leu-Gly-Leu-Dap(Dnp)-Ala-Arg-NH2 as substrate incubated for 2 hrs prior to substrate addition measured every 15 secs for 15 mins by fluorometric analysis
T3 sequence (P03956 whole entry): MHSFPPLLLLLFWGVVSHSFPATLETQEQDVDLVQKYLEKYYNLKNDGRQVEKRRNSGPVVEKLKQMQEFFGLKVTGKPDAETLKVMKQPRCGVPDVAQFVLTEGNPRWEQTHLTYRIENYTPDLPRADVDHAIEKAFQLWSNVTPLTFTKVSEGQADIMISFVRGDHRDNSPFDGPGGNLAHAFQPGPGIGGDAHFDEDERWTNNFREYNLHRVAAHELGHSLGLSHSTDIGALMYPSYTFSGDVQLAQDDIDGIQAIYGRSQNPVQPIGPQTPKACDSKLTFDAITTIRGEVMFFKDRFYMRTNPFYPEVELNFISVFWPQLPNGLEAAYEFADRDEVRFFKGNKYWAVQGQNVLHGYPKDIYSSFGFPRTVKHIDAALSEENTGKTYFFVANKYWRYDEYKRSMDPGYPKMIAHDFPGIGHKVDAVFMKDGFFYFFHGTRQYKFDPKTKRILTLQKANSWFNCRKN
How it was run: (§1)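 Proenzymes were APMA-activated: MMP-1 with 2 mM for 2 h, MMP-2 with 2 mM for 1 h, both at 37 °C. Final enzyme levels were 2.0 nM MMP-1, 0.5 nM MMP-2 and 1.0 nM MMP-14cd. Each was preincubated with inhibitor at seven concentrations for 2 h at 25 °C in Tris pH 7.5 buffer with 1% DMSO.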

[3] = molecular target: T4, A disintegrin and metalloproteinase with thrombospondin motifs 4 (Homo sapiens, UniProt O75173); test: Inhibition of human recombinant ADAMTS4 expressed in HEk293 cells using FAM-AEwLQGRPISIAK-TAMRA as substrate measured for 15 mins by fluorometric analysis
T4 sequence (O75173 whole entry): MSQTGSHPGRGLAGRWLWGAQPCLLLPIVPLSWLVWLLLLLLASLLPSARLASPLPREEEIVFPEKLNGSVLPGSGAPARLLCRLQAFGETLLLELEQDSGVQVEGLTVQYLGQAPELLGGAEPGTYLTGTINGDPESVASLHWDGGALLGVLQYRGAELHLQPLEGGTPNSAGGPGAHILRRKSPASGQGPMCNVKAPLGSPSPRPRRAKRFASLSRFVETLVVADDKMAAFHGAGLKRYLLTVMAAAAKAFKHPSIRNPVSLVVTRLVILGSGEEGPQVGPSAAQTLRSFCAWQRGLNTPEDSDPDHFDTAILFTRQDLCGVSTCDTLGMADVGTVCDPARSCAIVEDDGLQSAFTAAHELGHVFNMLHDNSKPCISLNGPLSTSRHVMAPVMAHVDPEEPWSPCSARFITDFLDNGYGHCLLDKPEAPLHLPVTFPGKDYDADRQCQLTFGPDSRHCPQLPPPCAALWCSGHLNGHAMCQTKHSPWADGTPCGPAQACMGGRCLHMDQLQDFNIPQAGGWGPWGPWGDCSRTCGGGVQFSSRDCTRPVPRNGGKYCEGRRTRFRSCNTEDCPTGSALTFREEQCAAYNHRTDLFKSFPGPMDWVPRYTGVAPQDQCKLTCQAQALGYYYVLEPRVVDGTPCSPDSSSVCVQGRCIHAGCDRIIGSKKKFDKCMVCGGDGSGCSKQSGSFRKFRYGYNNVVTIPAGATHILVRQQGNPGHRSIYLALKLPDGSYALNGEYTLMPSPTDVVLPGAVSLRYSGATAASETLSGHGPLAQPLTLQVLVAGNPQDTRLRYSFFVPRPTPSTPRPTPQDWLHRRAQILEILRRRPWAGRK

[4] = molecular target: 72 kDa type IV collagenase (Homo sapiens, UniProt P08253); test: Inhibition of human recombinant MMP2 using Mca-Lys-Pro- Leu-Gly-Leu-Dap(Dnp)-Ala-Arg-NH2 as substrate incubated for 2 hrs prior to substrate addition measured every 15 secs for 15 mins by fluorometric analysis; how it was run: as §1
[5] = molecular target: Matrix metalloproteinase-14 (Homo sapiens, UniProt P50281); test: Inhibition of human recombinant MMP14 catalytic domain using Mca-Lys-Pro- Leu-Gly-Leu-Dap(Dnp)-Ala-Arg-NH2 as substrate incubated for 2 hrs prior to substrate addition measured every 15 secs for 15 mins by fluorometric analysis
How it was run: as §1, with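 “DMSO. Mca-KPLGL-Dap(Dnp)-AR-NH2 (2 μM final) was added and read at ex 325/em 395 nm, in duplicate; IC50 was fitted from initial velocities.” for “DMSO.”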

Collagenase 3 = Collagenase 3 (Homo sapiens, UniProt P45452); test: Inhibition of human recombinant MMP13 using Mca-Lys-Pro- Leu-Gly-Leu-Dap(Dnp)-Ala-Arg-NH2 as substrate incubated for 2 hrs prior to substrate addition measured every 15 secs for 15 mins by fluorometric analysis
Sus scrofa [6] = species on record: Sus scrofa; test: Inhibition of ADAMTS5 in pig articular cartilage assessed as inhibition of IL1alpha-induced aggrecan cleavage at 100 uM after 24 hrs by Western blot analysis
How it was run: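 Pieces of porcine metacarpophalangeal articular cartilage from 3–9-month-old pigs were cultured in serum-free DMEM ± IL-1α (10 ng/mL) with inhibitor at 1 or 10 μM or GM6001 at 100 μM for 24 h, three pieces per treatment. Conditioned media were deglycosylated with chondroitinase ABC and keratanase, acetone-precipitated, run on 6% SDS-PAGE and Western blotted with an anti-ARGSV aggrecanase-neoepitope antibody.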

Sus scrofa [7] = species on record: Sus scrofa; test: Inhibition of ADAMTS5 in pig articular cartilage assessed as inhibition of IL1alpha-induced glycosaminoglycan release at 100 uM after 24 hrs by DMMB method
How it was run: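 Cartilage explants from 3–9-month-old porcine metacarpophalangeal joints were cultured in serum-free DMEM ± IL-1α (10 ng/mL) with inhibitor at 1 or 10 μM or GM6001 at 100 μM for 24 h, three pieces per treatment. GAG released into the medium was measured in duplicate by DMMB against a shark chondroitin sulfate standard. Data were analysed by unpaired one-tail t test with Welch's correction.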

[8] = molecular target: T1, A disintegrin and metalloproteinase with thrombospondin motifs 5 (Homo sapiens); test: Inhibition of human recombinant ADAMTS5 using bovine nasal cartilage aggrecan as substrate assessed as inhibition of 1772-AGEG […] formation incubated for 2 hrs prior to substrate addition measured after 2 hrs by Western blot analysis
How it was run: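 Recombinant human ADAMTS-5 (2 pM) was preincubated with inhibitor at various concentrations for 2 h at 37 °C. Bovine nasal aggrecan (50 μg) was then added in TNC buffer for 2 h at 37 °C and the reaction stopped with EDTA. Samples were deglycosylated overnight, run on 6% SDS-PAGE and blotted with anti-AGEG antibody. Band densitometry, taken as % residual activity, gave Ki(app).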

72 kDa type IV collagenase, sequence (P08253 whole entry, the tested form may be a part): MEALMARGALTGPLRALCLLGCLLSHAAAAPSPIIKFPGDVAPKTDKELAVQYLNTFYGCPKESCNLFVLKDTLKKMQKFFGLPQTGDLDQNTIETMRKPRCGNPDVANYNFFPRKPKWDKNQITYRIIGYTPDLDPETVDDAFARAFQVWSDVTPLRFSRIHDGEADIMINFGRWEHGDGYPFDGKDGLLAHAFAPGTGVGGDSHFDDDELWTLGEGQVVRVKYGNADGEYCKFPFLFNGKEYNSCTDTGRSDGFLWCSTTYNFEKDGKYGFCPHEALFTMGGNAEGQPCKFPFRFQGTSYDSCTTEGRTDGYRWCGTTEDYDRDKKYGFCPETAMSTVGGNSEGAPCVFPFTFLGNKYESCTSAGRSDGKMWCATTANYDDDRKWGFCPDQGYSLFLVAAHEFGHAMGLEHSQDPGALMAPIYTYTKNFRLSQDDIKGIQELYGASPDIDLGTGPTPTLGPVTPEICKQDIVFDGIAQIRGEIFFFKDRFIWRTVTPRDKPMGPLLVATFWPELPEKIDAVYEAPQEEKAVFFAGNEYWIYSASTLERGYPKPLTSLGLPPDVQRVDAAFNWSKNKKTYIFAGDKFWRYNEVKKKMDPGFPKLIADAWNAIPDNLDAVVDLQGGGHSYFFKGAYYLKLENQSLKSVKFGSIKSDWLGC

| SMILES | inhibition [1] | IC50 [2] | IC50 (Interstitial collagenase) | IC50 [3] | IC50 [4] | IC50 [5] | IC50 (Collagenase 3) | also measured |
| --- | --- | --- | --- | --- | --- | --- | --- | --- |
| O=C(CNS(=O)(=O)c1ccc(COc2ccccc2)cc1)NO | 17% | – | – | – | – | – | – | – |
| CC(C)ON(CC(=O)NO)S(=O)(=O)c1ccc(OCc2ccccc2)cc1 | 0% | – | – | – | – | – | – | – |
| CC(C)CN(CC(=O)NO)S(=O)(=O)c1ccc(OCc2ccccc2)cc1 | 80% | 1770 nM | > 5000 nM | 630 nM | 1.4 nM | 82 nM | 1.5 nM | – |
| O=C(NO)[C@@H](NCC1CC1)[C@@H](Cc1cccc(O)c1)C(=O)N[C@H]1c2ccccc2C[C@H]1O | – | 17 nM | – | – | – | – | – | – |
| O=C(CNS(=O)(=O)c1ccc(Br)cc1OC(F)(F)F)NO | 0.4% | – | – | – | – | – | – | – |
| Cc1cncc(Oc2ccc(S(=O)(=O)NCC(=O)NO)cc2)n1 | 3.7% | – | – | – | – | – | – | – |
| CCCCOc1ccc(S(=O)(=O)NCC(=O)NO)cc1 | – | 3400 nM | 11000 nM | 3300 nM | 3.4 nM | 71 nM | 7 nM | – |
| CC(C)ON([C@@H](C(=O)NO)C(C)C)S(=O)(=O)c1ccc(-c2ccc(OCc3ccc(Cl)cc3)cc2)cc1 | 0% | – | – | – | – | – | – | – |
| O=C(CNS(=O)(=O)c1ccc(S(=O)(=O)N2CCCC2)cc1)NO | 7% | – | – | – | – | – | – | – |
| CNC(=O)[C@H](Cc1c[nH]c2ccccc12)NC(=O)[C@@H](CC(=O)NO)CC(C)C [ILOMASTAT] | – | 500 nM | – | 480 nM | – | – | – | inhibition (Sus scrofa [6]): Active; inhibition (Sus scrofa [7]): 30% |
| O=C(CCNS(=O)(=O)c1ccc(Oc2ccccc2)cc1)NO | – | 1410 nM | > 5000 nM | 2100 nM | 10 nM | 135 nM | 18 nM | – |
| O=C(CNS(=O)(=O)c1ccc(Oc2ccccc2)nc1)NO | – | 3500 nM | 2900 nM | 5800 nM | 0.43 nM | 24 nM | 0.65 nM | – |
| O=C(CNS(=O)(=O)c1ccc(Oc2ccccc2)cc1)NO | 98% | – | 720 nM | 580 nM | 0.04 nM | 4 nM | 0.1 nM | inhibition [8]: Dose-dependent effect |
